# Laboratory results from ChEMBL document CHEMBL4364306, “Structure-activity relationships of thiazole and benzothiazole derivatives as selective cannabinoid CB2 agonists with in vivo anti-inflammatory properties” (Eur J Med Chem, 2019).
# The source made the active and inactive calls. No cut-off for these calls is given here.
# Columns and labels:
# Cannabinoid receptor 2 [1] = molecular target: T1, Cannabinoid receptor 2 (Homo sapiens, UniProt P34972); test: Antagonist activity at N-terminal Flag epitope tagged CB2 (unknown origin) expressed in HTLA cells assessed as decrease in CP55940-induced beta-arrestin recruitment pretreated with non-selective cannabinoid receptor agonist CP55940 for 30 mins and measured after 20 mins by Tango assay; assay type: cell-based
# Cannabinoid receptor 2 [2] = molecular target: T1, Cannabinoid receptor 2; test: Agonist activity at N-terminal Flag epitope tagged CB2 (unknown origin) expressed in HTLA cells assessed as increase of beta-arrestin recruitment by Tango assay; assay type: cell-based
# Procedure, shortened: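 β-arrestin Tango assay: HTLA cells transfected overnight with GPCR tango constructs, plated at 15,000 cells/well in DMEM with 1% dFBS, recovered ≥6 h. Drugs in Tango buffer (20 mM HEPES, 1x HBSS, pH 7.40) added overnight, full concentration-response (maximum 30 µM). BrightGlo reagent, 20 min room temperature in dark, luminescence read.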
# Cannabinoid receptor 1 [3] = molecular target: T2, Cannabinoid receptor 1 (Homo sapiens, UniProt P21554); test: Agonist activity at N-terminal Flag epitope tagged CB1 (unknown origin) expressed in HTLA cells assessed as increase of beta-arrestin recruitment by Tango assay; assay type: cell-based
# Procedure, shortened: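 HTLA cells transfected overnight with GPCR Tango constructs, plated at 15,000 cells/well in DMEM with 1% dFBS and allowed to recover at least 6 h. Compounds in Tango buffer (20 mM HEPES, 1x HBSS, pH 7.40) added overnight, full concentration-response up to 30 µM against CP-55,940 as reference agonist. BrightGlo reagent added for 20 min at room temperature in the dark, then luminescence read.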
# Homo sapiens = species: Homo sapiens; test: Selectivity index, ratio of Ki for recombinant human CB1R expressed in HEK293 cell membranes to Ki for recombinant human CB2R expressed in HEK293 cell membranes; assay type: cell-based
# Cannabinoid receptor 1 [4] = molecular target: T2, Cannabinoid receptor 1; test: Displacement of [3H]CP55940 from recombinant human CB1R expressed in HEK293 cell membranes at 10 uM incubated for 90 mins relative to control
# Cannabinoid receptor 2 [5] = molecular target: T1, Cannabinoid receptor 2; test: Displacement of [3H]CP55940 from recombinant human CB2R expressed in HEK293 cell membranes at 10 uM incubated for 90 mins relative to control
# Cannabinoid receptor 1 [6] = molecular target: T2, Cannabinoid receptor 1; test: Antagonist activity at N-terminal Flag epitope tagged CB1 (unknown origin) expressed in HTLA cells assessed as decrease in CP55940-induced beta-arrestin recruitment pretreated with non-selective cannabinoid receptor agonist CP55940 for 30 mins and measured after 20 mins by Tango assay; assay type: cell-based
# Cannabinoid receptor 2 [7] = molecular target: T1, Cannabinoid receptor 2; test: Agonist activity at recombinant human CB2R expressed in CHOK1 cells assessed as inhibition of NKH477-stimulated intracellular cAMP levels after 30 mins by chemiluminescent detection based cAMP Hunter assay; assay type: functional, cell-based
# Procedure, shortened: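 CHO-K1 cells overexpressing human CB2R, plated 30,000 cells/well, overnight 37 °C, 5% CO2. Compound dose-responses incubated 30 min at 37 °C with NKH-477 (25 µM) to stimulate adenylate cyclase. Enzyme fragment complementation chemiluminescence read. Normalised to NKH-477 alone as 100%; mean ± SEM of three independent experiments in triplicate.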
# T2 sequence (P21554 whole entry): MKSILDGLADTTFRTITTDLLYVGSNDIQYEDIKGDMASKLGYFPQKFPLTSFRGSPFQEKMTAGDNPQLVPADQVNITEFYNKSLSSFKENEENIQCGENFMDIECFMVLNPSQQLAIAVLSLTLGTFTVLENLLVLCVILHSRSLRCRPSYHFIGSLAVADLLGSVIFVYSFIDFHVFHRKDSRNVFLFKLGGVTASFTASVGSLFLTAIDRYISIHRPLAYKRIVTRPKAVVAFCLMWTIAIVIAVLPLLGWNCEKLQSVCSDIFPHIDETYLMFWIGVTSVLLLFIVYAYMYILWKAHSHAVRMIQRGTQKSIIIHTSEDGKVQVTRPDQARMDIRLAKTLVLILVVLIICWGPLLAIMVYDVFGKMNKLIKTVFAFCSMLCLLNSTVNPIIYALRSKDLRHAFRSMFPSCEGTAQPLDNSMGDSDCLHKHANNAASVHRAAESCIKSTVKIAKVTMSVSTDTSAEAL
# T1 sequence (P34972 whole entry): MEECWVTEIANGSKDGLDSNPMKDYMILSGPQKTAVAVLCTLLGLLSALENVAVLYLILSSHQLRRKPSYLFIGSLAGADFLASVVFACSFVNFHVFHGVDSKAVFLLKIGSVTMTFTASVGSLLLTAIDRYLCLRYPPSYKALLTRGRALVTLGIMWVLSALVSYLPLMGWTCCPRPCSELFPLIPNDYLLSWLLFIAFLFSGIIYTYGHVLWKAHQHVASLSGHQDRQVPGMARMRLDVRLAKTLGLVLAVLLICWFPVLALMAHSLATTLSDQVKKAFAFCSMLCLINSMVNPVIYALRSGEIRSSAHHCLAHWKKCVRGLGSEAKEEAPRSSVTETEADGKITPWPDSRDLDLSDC
SMILES,EC50 (Cannabinoid receptor 2 [1]),EC50 (Cannabinoid receptor 2 [2]),EC50 (Cannabinoid receptor 1 [3]),Ratio Ki (Homo sapiens),Activity (Cannabinoid receptor 1 [4]),Activity (Cannabinoid receptor 2 [5]),EC50 (Cannabinoid receptor 1 [6]),EC50 (Cannabinoid receptor 2 [7])
O=C(Nc1nc2ccccc2s1)c1cccc2ccccc12,> 30 µM,> 30 µM,> 30 µM,> 7,Active,Active,> 30 µM,–
Cc1nc(C(C)(C)C)sc1C(=O)NC12CC3CC(CC(C3)C1)C2,> 30 µM,3.98 µM,> 30 µM,> 25,Active,Active,> 30 µM,–
Cc1nc(-c2ccccc2)sc1C(=O)NCc1ccccc1Cl,> 30 µM,> 30 µM,> 30 µM,–,Active,Active,> 30 µM,–
O=C(Nc1nc2ccccc2s1)C12CC3CC(CC(C3)C1)C2,> 30 µM,> 30 µM,> 30 µM,> 36,Active,Active,> 30 µM,–
CCCCNC(=O)c1sc(-c2ccccc2)nc1C,> 30 µM,> 30 µM,> 30 µM,–,Active,Active,> 30 µM,–
Cc1nc(-c2ccccc2)sc1C(=O)NCc1ccc(F)cc1,> 30 µM,> 30 µM,> 30 µM,–,Active,Active,> 30 µM,–
O=C(Nc1nc2ccccc2s1)c1ccc(C(F)(F)F)cc1,> 30 µM,> 30 µM,> 30 µM,–,Active,Active,> 30 µM,–
O=C(NC12CC3CC(CC(C3)C1)C2)c1nc2ccccc2s1,> 30 µM,> 30 µM,> 30 µM,> 121,Active,Active,> 30 µM,–
Cc1nc(C)c(C(=O)NCc2ccccc2)s1,> 30 µM,> 30 µM,> 30 µM,–,Active,Active,> 30 µM,–
Cc1nc(-c2ccccc2)sc1C(=O)NC1CCCc2ccccc21 (stereo unspecified),> 30 µM,> 30 µM,> 30 µM,> 4,Active,Active,> 30 µM,–
Cc1nc(-c2ccccc2)sc1C(=O)NCc1ccccc1,> 30 µM,> 30 µM,> 30 µM,–,Active,Active,> 30 µM,–
Cc1nc(-c2ccccc2)sc1C(=O)N1CCOCC1,> 30 µM,> 30 µM,> 30 µM,> 3,Active,Active,> 30 µM,–
CCCCCn1/c(=N\C(=O)C23CC4CC(CC(C4)C2)C3)sc2ccccc21,> 30 µM,0.0263 µM,1.62 µM,120,Active,Active,> 30 µM,0.057 µM
O=C(NC1CCCc2ccccc21)c1nc2ccccc2s1 (stereo unspecified),> 30 µM,> 30 µM,> 30 µM,3,Active,Active,> 30 µM,–
O=C(NCC1CCCCC1)c1nc2ccccc2s1,> 30 µM,> 30 µM,> 30 µM,> 7,Active,Active,> 30 µM,–
Cc1nc(-c2ccccc2)sc1C(=O)NC1CCCC1,> 30 µM,> 30 µM,> 30 µM,–,Active,Active,> 30 µM,–
